Bioassay records as filed in PubChem.
PfGluPho inh: PfG6PD enzyme inhibitors, primary screen, biochemical, fluorescence intensity, uHTS. PfGluPho enzyme, NADPH resazurin-diaphorase fluorescence. inhibition, % at 20 µM. 350,000 compounds, 0.78% hits. AID 504690, 2011;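 active means inhibition reaching at least a set limit at 20 µM in the primary screen, cut at about 59% in these data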
HKDC1 inhibitor: HKDC1 hexokinase inhibitors, primary screen, biochemical, fluorescence, uHTS; recombinant HKDC1, G6PDH/diaphorase resazurin coupled fluorescence; inhibition, % at 20 µM; 340,000 compounds, 0.16% hits; AID 493160, 2011;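 active means inhibition above about 35% when tested at 20 µM, limit read from the data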
Target sequence (Q2TB90 whole entry, looked up): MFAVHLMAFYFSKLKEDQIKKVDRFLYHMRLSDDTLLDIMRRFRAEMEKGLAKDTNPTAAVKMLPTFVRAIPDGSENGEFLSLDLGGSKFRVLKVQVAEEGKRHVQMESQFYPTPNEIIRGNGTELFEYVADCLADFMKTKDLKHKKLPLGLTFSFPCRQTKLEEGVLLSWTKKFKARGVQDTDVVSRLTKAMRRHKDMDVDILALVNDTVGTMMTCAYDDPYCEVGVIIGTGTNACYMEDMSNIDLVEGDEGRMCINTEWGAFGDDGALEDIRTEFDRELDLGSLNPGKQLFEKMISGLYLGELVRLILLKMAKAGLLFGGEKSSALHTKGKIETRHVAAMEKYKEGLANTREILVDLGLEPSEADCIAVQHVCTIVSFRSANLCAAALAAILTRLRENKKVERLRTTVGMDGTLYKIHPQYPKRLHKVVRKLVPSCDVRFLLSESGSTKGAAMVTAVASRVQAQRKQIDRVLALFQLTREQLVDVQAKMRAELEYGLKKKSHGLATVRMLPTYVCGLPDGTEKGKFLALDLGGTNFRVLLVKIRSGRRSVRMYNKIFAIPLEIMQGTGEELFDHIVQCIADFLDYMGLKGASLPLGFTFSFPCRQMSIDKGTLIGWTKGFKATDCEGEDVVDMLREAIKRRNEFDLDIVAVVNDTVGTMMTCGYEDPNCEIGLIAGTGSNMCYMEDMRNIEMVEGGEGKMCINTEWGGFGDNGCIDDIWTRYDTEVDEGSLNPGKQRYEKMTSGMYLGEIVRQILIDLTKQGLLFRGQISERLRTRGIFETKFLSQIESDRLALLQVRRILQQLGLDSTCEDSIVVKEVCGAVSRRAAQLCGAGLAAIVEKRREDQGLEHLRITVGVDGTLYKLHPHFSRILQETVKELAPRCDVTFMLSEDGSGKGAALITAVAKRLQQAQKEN
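System: Recombinant HKDC1 hexokinase | Amount: HKDC1 at 5 µg/mL | Reagent: Glucose with 1 mM ATP | Doses: Single 20 µM dose | Incubation: Reaction time 90 min, room temperature, protected from light | Signal: Coupled resazurin fluorescence, excitation 525 nm, emission 613 nm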
Diaph act CS: compounds boosting diaphorase resazurin reduction – biochemical, uHTS, resorufin fluorescence, counter-screen for diaphorase-coupled primary assays, primary screen | Diaphorase/resazurin coupled assay, 16 min; active compounds read high; 1 = vehicle wells, 0 = NADH-free wells | 190,000 compounds, 0.005% hits | activation factor at 20 µM;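 active means diaphorase activity raised at least twofold by the compound at 20 µM; inactive means activation factor below 2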
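Assay system: bacterial diaphorase enzyme (C. kluyveri) / Input: enzyme 0.07 U/mL final / Medium: 50 mM HEPES pH 7.4 with 4.542 mM MgCl2, 0.005% Tween 20 / Doses: single compound dose of 20 µM, 1% DMSO final / Incubation: 16 min enzyme reaction, ambient temperature / Signal: fluorescence, excitation 544 nm and emission 590 nm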
G6PDH counter: L. mesenteroides G6PDH inhibitors, counter-screen for G6PDH-coupled screening assays, biochemical, Leuconostoc mesenteroides enzyme | glucose-6-phosphate dehydrogenase [Leuconostoc mesenteroides] | Purified L. mesenteroides G6PDH, diaphorase/resazurin coupled fluorescence, 45 min | inhibition, % at 5 µM | 200,000 compounds, 0.12% hits | AID 1020, 2008; in the data active means inhibition above about 50%
Diaph inh CS: diaphorase inhibitors and chemical oxidizers, primary screen, counter-screen for diaphorase-coupled primary assays, biochemical, uHTS, resorufin fluorescence; diaphorase resazurin-to-resorufin fluorescence, NADH, 16 min; bacterial (C. kluyveri) enzyme, not human; inhibition, % at 20 µM; 190,000 compounds, 0.69% hits; AID 1217, 2008;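 active means primary screen inhibition at 20 µM above a set limit, cut at about 50% in these data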
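Test system: bacterial diaphorase enzyme (C. kluyveri); Quantity: 0.14 U/mL diaphorase, enzyme working solution; Times: reaction incubation of 16 min at room temperature; Measured by: fluorescence of resorufin formed from resazurin, Ex 544/Em 590 nm; Benchmarks: positive control minus NADH, DMSO neutral control.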
PfGluPho conf: PfG6PD inhibitors, hit retest, confirmation, biochemical, fluorescence intensity, single concentration; shares compounds with PfGluPho inh; recombinant PfGluPho, NADPH-diaphorase-resazurin fluorescence; inhibition, % at 20 µM; 2,400 compounds, 34% hits; AID 504753, 2011;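 active means inhibition of at least 50% at 20 µM in any single replicate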
Diaphorase 10uM: diaphorase inhibitors and chemical oxidizers, confirmation, counter-screen for P. falciparum G6PD inhibitor project, biochemical, fluorescence intensity, 10 µM NADPH. shares compounds with PfGluPho inh. diaphorase-coupled resazurin reduction, NADPH 10 uM. inhibition, % at 20 µM. 820 compounds, 39% hits;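 active means average inhibition reaching 50% or more with the compound at 20 µM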;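 further: resorufin red fluorescence formed as diaphorase reduces resazurin using NADPH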
Diaph ctr 30uM: diaphorase inhibitors and chemical oxidizers, confirmation, counter-screen for P. falciparum G6PD inhibitor project, biochemical, fluorescence intensity, 30 µM NADPH; shares compounds with PfGluPho inh; Diaphorase/resazurin coupled assay, resorufin fluorescence; inhibition, % at 20 µM; 820 compounds, 29% hits; AID 504863, 2011;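 active means inhibition averaging 50% or more, tested at 20 µM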
A number is an active result; i = inactive; nt = no result shown. Most compounds without a hit are left out; they make up all but 1.2% or so of the library.

SMILES	PfGluPho inh	HKDC1 inhibitor	Diaph act CS	G6PDH counter	Diaph inh CS	PfGluPho conf	others
CC1CCN(c2ccc(C(=O)Nc3ccc4c(c3)OCO4)cc2[N+](=O)[O-])CC1	61.6	i	i	i	i	i
CC(=O)OCCCNc1cc(Sc2nc3ccccc3s2)c2nonc2c1[N+](=O)[O-]	99	i	i	i	62	63	Diaphorase 10uM=i;Diaph ctr 30uM=i
COc1ccc(C(=O)c2c(C(F)(F)F)oc3c2C(=O)c2ccccc2C3=O)cc1OC	80.4	i	i	59.4	i	52.8	Diaphorase 10uM=i;Diaph ctr 30uM=52.2
Nc1c(C(=O)N2CCOCC2)sc2nc(N3CCOCC3)c3c(c12)CCCC3	65.5	i	nt	nt	nt	i
Cc1cc(O)c(C(C)C)cc1N=Cc1cc([N+](=O)[O-])ccc1O	82	i	nt	nt	nt	i
CCN(CC)c1nc(N)nc(NS(=O)(=O)c2ccc(Cl)cc2)n1	66.6	i	i	i	i	57.1	Diaphorase 10uM=54.5;Diaph ctr 30uM=i
Cc1ccc(S(=O)(=O)N2CCOC23CCN(C(=O)c2ccccc2Br)CC3)cc1	i	i	nt	nt	nt	nt
O=C(NC(=S)Nc1ccc(-c2ccc(CO)o2)cc1)c1cccs1	80.9	i	i	i	i	i
CCC(=O)Nc1nnc(SCC(=O)NCCc2ccc(OC)c(OC)c2)s1	i	i	i	i	i	nt
CCNc1nc(NC(C)C)nc(NS(=O)(=O)c2ccc(Cl)cc2)n1	82.7	i	i	i	i	55.1	Diaphorase 10uM=62.7;Diaph ctr 30uM=i
NS(=O)(=O)c1cccc(NS(=O)(=O)c2ccc3ccccc3c2)c1	i	i	nt	nt	nt	nt
N#CC1=C2SCN(Cc3ccccc3)CN2C(=O)CC1c1ccccc1F (stereo unspecified)	61.0	i	i	i	i	i
CCCCNC(=O)CCCCC(=O)N/N=C/c1cccc(Cl)c1	65.0	i	i	i	i	i
COC(=O)[C@H](C)NC(=O)c1cc2c(cn1)[nH]c1ccccc12	90.4	i	nt	nt	nt	55.0	Diaphorase 10uM=i;Diaph ctr 30uM=i
CCn1c(C)c(C(C)=O)c(N2CCN(c3ccc(F)cc3)CC2)nc1=S	i	i	i	i	i	nt
CCn1c(=S)sc2c(=O)n(CC(=O)Nc3cc(OC)ccc3OC)c(C)nc21	i	i	nt	nt	nt	nt
CCN(CC)CCCNc1ccc2ncn3c4ccc(O)cc4c(=O)c1c23	79.9	i	nt	nt	nt	i
Cc1ccc(NC(=O)CN(C)C(=O)COC(=O)[C@@H](NC(=O)c2ccccc2F)C(C)C)cc1	i	i	nt	nt	nt	nt
COc1cccc(C(=O)Nc2nnc(S(=O)(=O)N3CCCC3)s2)c1	93.5	i	nt	nt	nt	70.8	Diaphorase 10uM=57.7;Diaph ctr 30uM=51.1
COc1cc(OC)cc(C(=O)NCC(=O)NCc2ccccn2)c1	i	i	nt	nt	nt	nt
Cc1cccc(NC(=O)c2ccc(N3CCCCC3)c([N+](=O)[O-])c2)n1	97.8	i	i	i	i	i
O=C(Cc1ccc(F)cc1)Nc1cc(S(=O)(=O)N2CCOCC2)ccc1N1CCCCC1	i	nt	nt	nt	nt	nt
Oc1ccc(C2C[C@H]3CC[C@@H]2C3)cc1O (stereo partly specified)	79.4	i	nt	nt	nt	77.2	Diaphorase 10uM=i;Diaph ctr 30uM=i
Cn1/c(=N/NC(=O)c2ccccc2Br)sc2ccccc21	i	i	i	i	i	nt
Cc1ccc(S(=O)(=O)c2nc(S(C)(=O)=O)sc2N2CCC3(CC2)OCCO3)cc1	i	i	nt	nt	nt	nt
SMILES	PfGluPho inh	HKDC1 inhibitor	Diaph act CS	G6PDH counter	Diaph inh CS	PfGluPho conf	others
COc1ccc(-c2nn(-c3ccccc3)cc2C(=O)N2CCN(S(=O)(=O)c3cccc(F)c3)CC2)cc1	i	i	nt	nt	nt	nt
CC1N(C)c2cccc3cccc(c23)N1C	69.0	i	i	i	i	52.8	Diaphorase 10uM=i;Diaph ctr 30uM=i
CCc1ccc(CN(C)C(=O)C2=CC=CN3CCS(=O)(=O)N=C23)cc1	i	i	nt	nt	nt	nt
Cc1ccc(C(=O)NC(=S)Nc2ccc(-c3ccc(CO)o3)cc2)cc1	i	i	i	i	i	nt
CCN(CC)C(=O)CSc1ncccc1-c1nc2ccccc2[nH]1	i	i	i	i	i	nt
Cc1ccc(C)c(-n2sc3ccc(F)cc3c2=O)c1	115	i	nt	nt	nt	107	Diaphorase 10uM=i;Diaph ctr 30uM=i
Cc1cc(C)c(S(=O)(=O)NCc2ccccn2)c(C)c1	i	i	nt	nt	nt	nt
CCc1ccccc1N1CCN(S(=O)(=O)c2cc(OC)ccc2OC)CC1	i	i	i	i	i	nt
COc1ccc(C2Nc3cccc4cccc(c34)N2)cc1	69.4	i	i	i	51.9	i
CN(C)c1cccc2c1c(NC(=O)Nc1ccccc1)nn2C	i	i	nt	nt	nt	nt
CCOC(=O)c1c(C)nc2c(c1-c1cc(OC)ccc1OC)C(=O)CC(C)(C)C2	i	i	nt	nt	nt	nt
COc1ccc(NS(=O)(=O)c2cn(C)c(=O)n(C)c2=O)cc1	i	i	nt	nt	nt	nt
CCOc1ccccc1C=NNC(=O)CCCCC(=O)NN=Cc1ccccc1OCC	124.9	i	nt	nt	nt	78.2	Diaphorase 10uM=i;Diaph ctr 30uM=54.3
C(=N\Nc1nc2ccccc2[nH]1)/c1ccccn1	64	i	i	i	i	54	Diaphorase 10uM=i;Diaph ctr 30uM=i
O=C(Nc1ccccc1C(=O)Nc1nnc(C(F)(F)F)s1)c1ccccc1	74.4	i	nt	nt	nt	i
Cc1cc2nc3c(nc2cc1C)CCCC3	i	i	nt	nt	nt	nt
CC(C)(C)c1ccc(O)c(O)c1	81	i	nt	nt	nt	72	Diaphorase 10uM=i;Diaph ctr 30uM=i
Cc1cc(C)nc(SCC(=O)N/N=C/c2cccc([N+](=O)[O-])c2)n1	93.2	i	i	i	i	i
Cc1c(C(=O)Nc2nnc(C(F)(F)F)s2)oc2ccccc12	103.8	i	i	i	i	70.5	Diaphorase 10uM=82.8;Diaph ctr 30uM=67.7
Cc1c(CN(C)C(=O)c2sc3cc(Cl)ccc3c2Cl)cnn1C	i	i	i	i	i	nt
c1cc2c(cc1NC1CCCCCC1)OCO2	62.4	i	nt	nt	nt	60.6	Diaphorase 10uM=i;Diaph ctr 30uM=i
O=c1c2cc(F)ccc2sn1-c1ccc(F)cc1	113	i	nt	nt	nt	106	Diaphorase 10uM=i;Diaph ctr 30uM=i
CCn1c2ccccc2c2cc(/C=N/n3cn[nH]c3=S)ccc21	63	i	i	i	62	52	Diaphorase 10uM=i;Diaph ctr 30uM=i
Cc1ccc(-n2ncc3c2CC(C)(C)CC3NC(=O)CCn2cncn2)cc1 (stereo unspecified)	i	i	nt	nt	nt	nt
